According to ChEMBL document CHEMBL1135766, “Synthesis of conformationally constrained analogues of linezolid: structure-activity relationship (SAR) studies on selected novel tricyclic oxazolidinones” (2002):

Assays:
[1] = system: Enterococcus faecalis; test: In vitro antibacterial activity against Enterococcus faecalis ATCC 29212 (E. f. 034) vancomycin sensitive; assay type: functional
How it was run: (§1)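 Broth microdilution MIC per NCCLS guidelines in Mueller Hinton medium. Doubling dilutions from 256 to 1 μg/mL, inoculum (1–5) × 10⁵ CFU/mL, incubated overnight in ambient air at 35 °C. MIC is the lowest concentration giving complete growth inhibition. Linezolid and vancomycin served as controls.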

[2] = system: Staphylococcus aureus; test: In vitro antibacterial activity against methicillin resistant Staphylococcus aureus ATCC 33591 (S. a. 019); assay type: functional; how it was run: as §1
[3] = system: Staphylococcus aureus; test: In vitro antibacterial activity against Staphylococcus aureus ATCC 49951 (S. a. 213); assay type: functional; how it was run: as §1
[4] = system: Enterococcus faecalis; test: In vitro antibacterial activity against Enterococcus faecalis NCTC 12201 (E. f. 153) vancomycin resistant; assay type: functional; how it was run: as §1
[5] = system: Staphylococcus aureus; test: In vitro antibacterial activity against Staphylococcus aureus ATCC 29213 (S. a. 035); assay type: functional
How it was run: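 Broth microdilution per NCCLS guidelines in Mueller Hinton medium. Doubling dilutions 256–1 μg/mL; inoculum (1–5) × 10⁵ CFU/mL; plates incubated overnight at 35 °C in ambient air. MIC read as the lowest concentration giving complete growth inhibition. Linezolid and vancomycin served as controls.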

[6] = system: Enterococcus faecium; test: In vitro antibacterial activity against Enterococcus faecium ATCC 12202 (E.fm 154) vancomycin resistant

Measured: MIC

O=C1CCC(=O)N1C[C@H]1CN(c2cc(F)c3c(c2)OC[C@@H]2CCCN32)C(=O)O1
> 32 µg/mL: [1] | [2] | [3] | [4] | [5] | [6]
